Source: BindingDB's records for doi:10.1016/j.ejmech.2016.09.032 (China Pharmaceutical University, 2017)

Columns and labels:
[1] = biological target: T1, Integrin alpha-IIb/beta-3 (Homo sapiens, UniProt P08514+P05106); assay: Antagonist activity at GP2b/GP3a receptor in human platelet rich plasma assessed as inhibition of ADP-induced platelet aggregation preincubated for 1 min followed by ADP addition by aggregometric method
Outline: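 Human PRP from apheresis platelets, PPP from centrifugation at 3000r/min for 10 min used as reference. Compound in saline or 0.2% aqueous DMSO added to PRP, incubated 1 min, then ADP 20 μM (per table footnotes; methods list 10 μM) added. Light transmission aggregometry at 37°C, maximal aggregation vs PPP. Inhibition relative to control aggregation ratio. IC50 from at least four concentrations.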

[2] = biological target: T1, Integrin alpha-IIb/beta-3; assay: Antagonist activity at GP2b/GP3a receptor in human platelet rich plasma assessed as inhibition of thrombin-induced platelet aggregation preincubated for 1 min […] by aggregometric method
Outline: (§1)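 Aggregometry at 37°C in human apheresis PRP, PPP as reference. Compound in saline or 0.2% aqueous DMSO preincubated 1 min before inducer: collagen 1 μg/ml, thrombin 0.26 U/ml or U46619 2 μM (figure and table values; methods state 9 μg/ml, 1 U/ml, 6 μM). Percent inhibition vs control. IC50 from at least four concentrations, means of two to three dose-response curves.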

[3] = biological target: T1, Integrin alpha-IIb/beta-3; assay: Antagonist activity at GP2b/GP3a receptor in human platelet rich plasma assessed as inhibition of U46619-induced platelet aggregation preincubated for 1 min […] by aggregometric method; outline: as §1
[4] = biological target: T1, Integrin alpha-IIb/beta-3; assay: Antagonist activity at GP2b/GP3a receptor in human platelet rich plasma assessed as inhibition of collagen-induced platelet aggregation preincubated for 1 min […] by aggregometric method; outline: as §1

T1 sequence (P05106 27-788 limits assumed): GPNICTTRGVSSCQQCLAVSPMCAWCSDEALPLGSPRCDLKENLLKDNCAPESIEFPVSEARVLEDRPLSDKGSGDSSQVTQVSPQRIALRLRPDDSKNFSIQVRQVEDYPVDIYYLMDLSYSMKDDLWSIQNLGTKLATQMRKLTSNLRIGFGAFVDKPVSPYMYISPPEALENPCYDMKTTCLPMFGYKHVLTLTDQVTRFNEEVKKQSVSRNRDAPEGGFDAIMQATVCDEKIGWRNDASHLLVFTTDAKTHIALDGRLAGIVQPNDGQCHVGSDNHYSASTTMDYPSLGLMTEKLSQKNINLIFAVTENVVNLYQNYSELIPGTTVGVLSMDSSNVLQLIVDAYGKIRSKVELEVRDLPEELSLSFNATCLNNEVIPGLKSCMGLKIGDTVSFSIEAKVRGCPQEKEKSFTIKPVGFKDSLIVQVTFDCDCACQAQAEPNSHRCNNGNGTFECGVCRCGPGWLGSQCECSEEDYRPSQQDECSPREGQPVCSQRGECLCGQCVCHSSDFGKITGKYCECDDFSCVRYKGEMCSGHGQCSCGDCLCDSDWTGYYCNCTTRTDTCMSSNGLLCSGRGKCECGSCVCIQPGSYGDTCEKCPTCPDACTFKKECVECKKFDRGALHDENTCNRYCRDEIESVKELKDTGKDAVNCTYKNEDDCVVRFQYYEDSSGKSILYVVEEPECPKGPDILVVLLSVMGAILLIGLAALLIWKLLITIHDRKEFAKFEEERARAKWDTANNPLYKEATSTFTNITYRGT
T1 sequence (P08514 32-887 limits assumed): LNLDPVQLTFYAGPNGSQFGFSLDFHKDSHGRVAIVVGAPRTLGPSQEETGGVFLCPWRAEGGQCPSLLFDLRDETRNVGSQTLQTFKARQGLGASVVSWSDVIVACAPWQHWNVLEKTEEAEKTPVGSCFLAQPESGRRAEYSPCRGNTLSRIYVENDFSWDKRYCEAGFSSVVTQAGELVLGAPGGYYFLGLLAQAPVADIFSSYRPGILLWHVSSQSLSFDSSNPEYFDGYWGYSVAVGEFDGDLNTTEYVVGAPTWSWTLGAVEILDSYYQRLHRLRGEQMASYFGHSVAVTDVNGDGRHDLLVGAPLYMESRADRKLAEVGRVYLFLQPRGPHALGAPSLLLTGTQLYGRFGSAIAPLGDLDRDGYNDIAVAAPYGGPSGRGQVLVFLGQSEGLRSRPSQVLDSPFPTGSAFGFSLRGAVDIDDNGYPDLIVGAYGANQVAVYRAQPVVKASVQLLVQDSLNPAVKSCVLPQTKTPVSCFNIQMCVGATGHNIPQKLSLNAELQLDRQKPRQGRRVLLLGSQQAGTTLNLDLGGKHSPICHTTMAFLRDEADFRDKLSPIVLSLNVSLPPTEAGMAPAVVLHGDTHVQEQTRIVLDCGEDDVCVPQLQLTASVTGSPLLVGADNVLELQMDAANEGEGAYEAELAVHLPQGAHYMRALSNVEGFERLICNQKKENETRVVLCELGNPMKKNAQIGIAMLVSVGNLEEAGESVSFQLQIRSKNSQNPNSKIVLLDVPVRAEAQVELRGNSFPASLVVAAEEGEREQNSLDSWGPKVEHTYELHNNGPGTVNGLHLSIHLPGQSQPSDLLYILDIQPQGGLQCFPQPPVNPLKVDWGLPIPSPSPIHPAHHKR
T1 sequence (P08514 891-1039 limits assumed): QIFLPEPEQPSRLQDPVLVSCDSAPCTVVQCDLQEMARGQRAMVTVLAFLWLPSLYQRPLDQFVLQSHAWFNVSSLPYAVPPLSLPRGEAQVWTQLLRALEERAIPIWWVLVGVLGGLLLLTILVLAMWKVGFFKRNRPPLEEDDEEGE

Compound | IC50 [1] [µM] | other results
O=C(NC(Cc1ccc2cc(OCCCN3CCNCC3)ccc2c1)C(=O)O)c1cc(Cl)cc(Cl)c1 (centres undefined) | 24.6 | 
O=C(O)C(Cc1ccc2cc(OCCN3CCNCC3)ccc2c1)NS(=O)(=O)c1ccc(Br)cc1 (centres undefined) | 12.8 | 
Cc1ccc(S(=O)(=O)NC(Cc2ccc3cc(OCc4ccc(C(=N)N)cc4)ccc3c2)C(=O)O)cc1 (centres undefined) | 4.01 | 
COc1ccc(S(=O)(=O)NC(Cc2ccc3cc(OCCCN4CCNCC4)ccc3c2)C(=O)O)cc1 (centres undefined) | 1.65 | 
O=C(NC(Cc1ccc2cc(OCCCN3CCNCC3)ccc2c1)C(=O)O)c1cccc(F)c1 (centres undefined) | 6.38 | 
O=C(NC(Cc1ccc2cc(OCCCN3CCNCC3)ccc2c1)C(=O)O)c1ccccc1 (centres undefined) | 7.9 | 
CCCCS(=O)(=O)NC(Cc1ccc2cc(OCCCN3CCNCC3)ccc2c1)C(=O)O (centres undefined) | 0.52 | 
O=C(O)C(Cc1ccc2cc(OCCCCN3CCNCC3)ccc2c1)NS(=O)(=O)c1ccc(Br)cc1 (centres undefined) | 18.8 | 
CCCC(=O)NC(Cc1ccc2cc(OCc3ccc(C(=N)N)cc3)ccc2c1)C(=O)O (centres undefined) | 1.08 | 
O=C(O)C(Cc1ccc2cc(OCC3CCNCC3)ccc2c1)NS(=O)(=O)c1ccc(Br)cc1 (centres undefined) | > 100 | 
O=C(NC(Cc1ccc2cc(OCCCN3CCNCC3)ccc2c1)C(=O)O)c1ccc(F)cc1 (centres undefined) | 7.6 | 

Second part, led by results:

IC50 [1] [µM] | Compound | other results
5.4 | CCCC(=O)NC(Cc1ccc2cc(OCCCN3CCNCC3)ccc2c1)C(=O)O (centres undefined) | 
0.18 | O=C(O)C(Cc1ccc2cc(OCCCN3CCNCC3)ccc2c1)NS(=O)(=O)c1ccccc1 (centres undefined) | IC50 [2]: 0.53 µM; IC50 [3]: 1.01 µM; IC50 [4]: 1.32 µM
2.1 | N=C(N)c1ccc(COc2ccc3cc(CC(NC(=O)c4ccc([N+](=O)[O-])cc4)C(=O)O)ccc3c2)cc1 (centres undefined) | 
0.2 | O=C(O)C(Cc1ccc2cc(OCCCN3CCNCC3)ccc2c1)NS(=O)(=O)c1ccc([N+](=O)[O-])cc1 (centres undefined) | 
3.4 | O=C(NC(Cc1ccc2cc(OCCCN3CCNCC3)ccc2c1)C(=O)O)c1ccc([N+](=O)[O-])cc1 (centres undefined) | 
0.84 | N=C(N)c1ccc(COc2ccc3cc(CC(NS(=O)(=O)c4ccccc4)C(=O)O)ccc3c2)cc1 (centres undefined) | IC50 [2]: 22.9 µM; IC50 [3]: 23.6 µM; IC50 [4]: 27.7 µM
3.29 | CCCCS(=O)(=O)NC(Cc1ccc2cc(OCc3ccc(C(=N)N)cc3)ccc2c1)C(=O)O (centres undefined) | 
0.28 | O=C(O)C(Cc1ccc2cc(OCCCN3CCNCC3)ccc2c1)NS(=O)(=O)c1ccc(F)cc1 (centres undefined) | 
12.7 | COc1ccc(C(=O)NC(Cc2ccc3cc(OCCCN4CCNCC4)ccc3c2)C(=O)O)cc1 (centres undefined) | 
> 100 | O=C(O)C(Cc1ccc2cc(OCCC3CCNCC3)ccc2c1)NS(=O)(=O)c1ccc(Br)cc1 (centres undefined) | 
> 100 | O=C(O)C(Cc1ccc2cc(OCCCC3CCNCC3)ccc2c1)NS(=O)(=O)c1ccc(Br)cc1 (centres undefined) | 
0.37 | O=C(O)C(Cc1ccc2cc(OCCCN3CCNCC3)ccc2c1)NS(=O)(=O)c1ccc(Br)cc1 (centres undefined) | 
